Assay results reported in PubChem BioAssay.
Activity calls are given as the source filed them.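 Rule for the calls, unless noted: active = GFP response above 150% of the DMSO level; inconclusive = fewer than 70 events counted for a yeast strain; inactive = the rest.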

Tests used:
[1] = hit retest on RPL19A-GFP reporter strain – cell-based, S. cerevisiae, flow cytometry, cherry picks, mother/daughter gates, confirmation (AID 2270;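 active = GFP response below 50% of the DMSO control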); conditions: 3 h, at 10 µM, stronger effect = lower value, 100 = same GFP as DMSO wells
[2] = yeast TOR pathway reporter LAP4-GFP change – cell-based, cherry picks, flow cytometry, mother/daughter gates, confirmation (AID 2271;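 active = GFP response above 150% of the DMSO control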;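 note: ratio of sample to DMSO plate mean so 100% equals DMSO level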); conditions: S. cerevisiae LAP4-GFP strain, 3 h, at 10 µM, stronger effect = higher value, 100 means same as DMSO control
Outline: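 material = Alexa 633-stained baker's yeast GFP-fusion strain | amount = 0.2 OD600 cells | schedule = 30 °C, 3 h compound incubation, rotating | signal = GFP by flow cytometry | measure = per-gate (all, mother, daughter) GFP response vs DMSO | controls = positive rapamycin (400 ng/mL), negative DMSO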

[3] = TOR pathway reporter MEP2-GFP, retest of hits – S. cerevisiae, flow cytometry GFP, cherry picks, confirmation (AID 2272;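 active = GFP response above 150% of the DMSO control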;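 note: ratio of well signal to plate DMSO mean so 100% equals DMSO level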); conditions: S. cerevisiae MEP2-GFP strain, 3 h, at 10 µM, stronger effect = higher value
[4] = yeast AGP1-GFP fluorescence change, single-dose – cell-based, flow cytometry, S. cerevisiae, cherry picks, confirmation (AID 2273);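 note: median GFP channel fluorescence over the whole cell population gate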; conditions: S. cerevisiae AGP1-GFP strain, 3 h, at 10 µM
[5] = TOR pathway CIT2 reporter hit retest – S. cerevisiae, GFP fusion, cherry picks, mother/daughter gates, confirmation (AID 2274); conditions: S. cerevisiae CIT2-GFP strain, flow cytometry, 3 h, at 10 µM, stronger effect = higher value
[6] = measured here: daughter cell gate
[7] = measured here: mother cell gate
[8] = measured here: daughter cell gate response
[9] = measured here: mother cell gate response

Structure (SMILES)	GFP response vs DMSO [1]	GFP response vs DMSO [1, 6] [%]	GFP response vs DMSO [1, 7] [%]	GFP response relative to DMSO [2]	GFP response relative to DMSO [2, 8] [%]	GFP response relative to DMSO [2, 9] [%]	GFP response vs DMSO [3]	GFP response, % of DMSO [4]	GFP response, % of DMSO [5]	GFP response, % of DMSO [5, 6] [%]	GFP response, % of DMSO [5, 7] [%]
Cc1ccc(NC(=O)c2nc(S(=O)(=O)Cc3ccccc3C)ncc2Cl)cc1C	91.6% (inactive)	89.6	91.6	107% (inactive)	107	107	103% (inactive)	107% (inactive)	94.4% (inactive)	92.3	94.9
O=C(N/N=C/c1c(Cl)cccc1Cl)c1cccc(F)c1	95.6% (inactive)	95.3	94	92.9% (inactive)	94.4	93.4	103% (inactive)	97.5% (inactive)	97.2% (inactive)	99.3	97.1
Cc1ccc(/C=N/Nc2ncc(Cl)cc2Cl)s1	86.7% (inactive)	62.7	78.2	331% (active)	202	317	115% (inactive)	81.8% (inactive)	107% (inactive)	95.4	98.5
Cc1cccc(NC(=O)c2ccc([N+](=O)[O-])o2)c1	103% (inactive)	105	101	126% (inactive)	115	125	106% (inactive)	96.2% (inactive)	105% (inactive)	106	101
O=c1oc2cc(Oc3c([N+](=O)[O-])cc(C(F)(F)F)cc3[N+](=O)[O-])ccc2c2c1CCCC2	95.4% (inactive)	90.7	86.8	246% (active)	153	249	105% (inactive)	108% (inactive)	100% (inactive)	97.4	94.4
Cc1nc(SC2CC(=O)N(c3ccccc3)C2=O)nc2c1CCCC2 (centres undefined)	95.4% (inactive)	95.9	95.8	97.9% (inactive)	97.6	97.2	96.2% (inactive)	93.1% (inactive)	101% (inactive)	101	99.7
CCC(=O)Nc1ccc(NC(=O)c2oc3ccccc3c2C)cc1	101% (inactive)	95	96.3	99.8% (inactive)	100	101	102% (inactive)	93.9% (inactive)	103% (inactive)	99.7	102
O=C(COc1ccc(F)cc1Cl)Nc1nc(-c2ccccn2)cs1	98% (inactive)	94.7	97.1	132% (inactive)	132	137	110% (inactive)	98.8% (inactive)	94.4% (inactive)	97.6	89.3
O=C(NCCCSc1ccccc1)c1cc(Cl)ccc1O	100% (inactive)	98	102	108% (inactive)	104	110	104% (inactive)	90.5% (inactive)	96.4% (inactive)	96.4	94.5
COC(=O)Cc1ccc(OCc2ccc(Cl)nc2)cc1	97.8% (inactive)	97.5	98.6	107% (inactive)	107	106	97.5% (inactive)	101% (inactive)	95% (inactive)	94.6	94.5
O=C(Oc1oc(-c2ccco2)nc1C=Nc1ccc(Cl)cc1)c1ccco1	104% (inactive)	104	103	176% (active)	154	188	112% (inactive)	99.8% (inactive)	89.7% (inactive)	95.2	83.8
O=C1C(CSCc2ccccc2)NC(=S)N1c1ccccc1 (centres undefined)	102% (inactive)	102	101	122% (inactive)	120	128	98.8% (inactive)	98.1% (inactive)	99.7% (inactive)	102	94.7
COc1cccc2c1Oc1ncccc1N(C(=O)CCC(=O)NCc1ccccc1Cl)C2	95.6% (inactive)	97.9	95.8	97% (inactive)	97.5	96.2	99% (inactive)	99.6% (inactive)	103% (inactive)	103	103
Cc1ccc(S(=O)(=O)N(Cc2ccc(F)cc2)Cc2ccco2)cc1	97.6% (inactive)	96.7	97.7	102% (inactive)	105	104	103% (inactive)	97.9% (inactive)	97.2% (inactive)	99.3	98.2
